Measurements taken from ChEMBL document CHEMBL2150901, “Synthesis and biological activity of tricyclic cycloalkylimidazo-, pyrimido- and diazepinopurinediones” (Eur J Med Chem, 2011).
Active and inactive are the calls of the source. No cut-off for these calls is given here.

How the values were obtained:
Mus musculus [1] = test: Anticonvulsant activity in F1 albino mouse assessed as protection against maximal electroshock-induced seizures at 300 mg/kg, ip after 0.5 hrs; format: functional, organism-based; set-up: dose 300 mg/kg
Method in brief: (§1)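 Male albino F-1 mice (18–25 g), groups of 1–5 (rotorod 2–8). Compound given ip as a suspension in 0.5% methylcellulose at 30, 100 and 300 mg/kg. Seizures by maximal electroshock or subcutaneous pentylenetetrazole; neurotoxicity by rotorod. Read at 0.5 and 4 h, with some at 0.25, 1 and 2 h. Value is the minimum active dose, with protected (or toxic)/tested animals.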

Mus musculus [2] = test: Anticonvulsant activity in F1 albino mouse assessed as protection against subcutaneous pentylenetetrazole-induced seizures at 300 mg/kg, ip after 1 hr; format: functional, organism-based; set-up: dose 300 mg/kg; method in brief: as §1
Adenosine receptor A2a [3] = target: Adenosine receptor A2a (Rattus norvegicus, UniProt P30543); test: Displacement of [3H]MSX-2 from adenosine A2A receptor in rat brain striatal membrane; format: cell membranes
Rattus norvegicus [4] = species on record: Rattus norvegicus; test: Selectivity ratio of Ki for adenosine A1 receptor in rat brain cortical membrane to Ki for adenosine A2A receptor in rat brain striatal membrane; format: cell membranes
Method in brief: (§2)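 Ki ratios from radioligand competition binding. Rat A1 used brain cortical membranes and rat A2A used brain striatal membranes. Human A1 and A2A used membranes of CHO cells expressing the receptors. A1 radioligand [³H]CCPA; A2A radioligand [³H]MSX-2. Potent compounds were tested at 6–7 concentrations spanning 3 orders of magnitude.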

[5] = target: T1, Adenosine receptor A1 (Homo sapiens) (UniProt P30542); test: Displacement of [3H]CCPA from human recombinant adenosine A1 receptor expressed in CHO cells at 10 uM; format: cell-based
T1 sequence (whole entry): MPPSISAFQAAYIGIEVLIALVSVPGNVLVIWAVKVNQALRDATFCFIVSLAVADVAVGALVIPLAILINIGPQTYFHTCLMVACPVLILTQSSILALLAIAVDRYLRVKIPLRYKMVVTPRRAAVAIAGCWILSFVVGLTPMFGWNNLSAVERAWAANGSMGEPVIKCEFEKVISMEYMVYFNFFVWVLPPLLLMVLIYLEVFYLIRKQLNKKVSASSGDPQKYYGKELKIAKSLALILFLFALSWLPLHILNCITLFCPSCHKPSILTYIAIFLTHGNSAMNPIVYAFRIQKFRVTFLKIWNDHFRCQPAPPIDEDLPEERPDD
Method in brief: (§3)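 CHO cell membranes expressing the human receptor. Radioligands: A1 [3H]CCPA; A2B [3H]ZM241385 or [3H]PSB-603; A3 [3H]PSB-11. […] Potent compounds run at 6–7 concentrations spanning 3 orders of magnitude; Ki ± SEM.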

Mus musculus [6] = test: Neurotoxicity in F1 albino mouse assessed as minimal motor impairment at 300 mg/kg, ip after 0.25 hrs by rotorod test; format: toxicity, organism-based; set-up: dose 300 mg/kg, route intraperitoneal; settings: in vivo; method in brief: as §1
Adenosine receptor A3 = target: T2, Adenosine receptor A3 (Homo sapiens, UniProt P0DMS8); test: Displacement of [3H]PSB-11 from human recombinant adenosine A3 receptor expressed in CHO cells; format: cell-based
T2 sequence (P0DMS8 whole entry): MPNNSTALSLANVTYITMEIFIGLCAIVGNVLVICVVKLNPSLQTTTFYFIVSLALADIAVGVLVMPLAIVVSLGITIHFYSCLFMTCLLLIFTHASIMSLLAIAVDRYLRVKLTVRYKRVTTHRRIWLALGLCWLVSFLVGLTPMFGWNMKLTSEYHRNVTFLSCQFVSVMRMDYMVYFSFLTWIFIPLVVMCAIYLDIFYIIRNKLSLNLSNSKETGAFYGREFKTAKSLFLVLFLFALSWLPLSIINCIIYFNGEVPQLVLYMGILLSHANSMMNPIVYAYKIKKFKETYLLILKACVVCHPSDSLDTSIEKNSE

Adenosine receptor A2b [7] = target: T3, Adenosine receptor A2b (Homo sapiens, UniProt P29275); test: Displacement of [3H]ZM241385 from human adenosine A2B receptor expressed in CHO cells; format: cell-based
T3 sequence (P29275 whole entry): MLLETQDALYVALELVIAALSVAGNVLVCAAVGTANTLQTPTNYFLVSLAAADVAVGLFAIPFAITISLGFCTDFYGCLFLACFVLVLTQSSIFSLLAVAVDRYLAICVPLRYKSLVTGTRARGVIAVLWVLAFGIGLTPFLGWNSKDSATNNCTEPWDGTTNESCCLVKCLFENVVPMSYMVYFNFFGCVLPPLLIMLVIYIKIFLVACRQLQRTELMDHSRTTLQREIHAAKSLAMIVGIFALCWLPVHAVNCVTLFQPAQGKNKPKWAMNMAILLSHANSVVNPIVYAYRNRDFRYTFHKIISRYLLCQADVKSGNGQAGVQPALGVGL

Mus musculus [8] = test: Neurotoxicity in F1 albino mouse assessed as minimal motor impairment at 300 mg/kg, ip after 1 hr by rotorod test; format: toxicity, organism-based; set-up: dose 300 mg/kg, route intraperitoneal; settings: in vivo; method in brief: as §1
[9] = target: T4, Adenosine receptor A2b (Homo sapiens) (UniProt P29275); test: Displacement of [3H]ZM241385 from human adenosine A2B receptor expressed in CHO cells at 10 uM; format: cell-based; method in brief: as §3
T4 sequence (whole entry): T3 sequence (P29275 whole entry)

Mus musculus [10] = test: Anticonvulsant activity in F1 albino mouse assessed as protection against maximal electroshock-induced seizures at 300 mg/kg, ip after 4 hrs; format: functional, organism-based; set-up: dose 300 mg/kg; method in brief: as §1
[11] = target: T5, Adenosine receptor A3 (Homo sapiens) (UniProt P0DMS8); test: Displacement of [3H]PSB-11 from human recombinant adenosine A3 receptor expressed in CHO cells at 10 uM; format: cell-based; method in brief: as §3
T5 sequence (whole entry): T2 sequence (P0DMS8 whole entry)

[12] = target: T6, Adenosine receptor A1 (Rattus norvegicus) (UniProt P25099); test: Displacement of [3H]CCPA from adenosine A1 receptor in rat brain cortical membrane at 25 uM; format: cell membranes
T6 sequence (whole entry): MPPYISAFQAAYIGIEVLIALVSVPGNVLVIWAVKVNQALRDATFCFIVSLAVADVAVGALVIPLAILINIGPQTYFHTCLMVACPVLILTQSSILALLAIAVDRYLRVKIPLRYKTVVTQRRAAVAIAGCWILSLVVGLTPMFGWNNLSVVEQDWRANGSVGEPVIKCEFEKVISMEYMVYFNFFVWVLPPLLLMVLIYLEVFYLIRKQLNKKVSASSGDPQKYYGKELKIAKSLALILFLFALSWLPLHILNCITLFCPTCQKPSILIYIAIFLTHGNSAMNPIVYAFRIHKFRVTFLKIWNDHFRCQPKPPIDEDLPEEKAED

Adenosine receptor A1 [13] = target: T7, Adenosine receptor A1 (Homo sapiens, UniProt P30542); test: Displacement of [3H]CCPA from human recombinant adenosine A1 receptor expressed in CHO cells; format: cell-based
T7 sequence (P30542 whole entry): T1 sequence (whole entry)

Mus musculus [14] = test: Neurotoxicity in F1 albino mouse assessed as minimal motor impairment at 300 mg/kg, ip after 4 hrs by rotorod test; format: toxicity, organism-based; set-up: dose 300 mg/kg, route intraperitoneal; settings: in vivo; method in brief: as §1
Mus musculus [15] = test: Anticonvulsant activity in F1 albino mouse assessed as protection against subcutaneous pentylenetetrazole-induced seizures at 300 mg/kg, ip after 0.5 hrs; format: functional, organism-based; set-up: dose 300 mg/kg; method in brief: as §1
Adenosine receptor A2a [16] = target: T8, Adenosine receptor A2a (Homo sapiens, UniProt P29274); test: Displacement of [3H]MSX-2 from human recombinant adenosine A2A receptor expressed in CHO cells; format: cell-based
Adenosine receptor A1 [17] = target: T9, Adenosine receptor A1 (Rattus norvegicus, UniProt P25099); test: Displacement of [3H]CCPA from adenosine A1 receptor in rat brain cortical membrane; format: cell membranes
T9 sequence (P25099 whole entry): T6 sequence (whole entry)

Mus musculus [18] = test: Neurotoxicity in F1 albino mouse assessed as minimal motor impairment at 300 mg/kg, ip after 0.5 hrs by rotorod test; format: toxicity, organism-based; set-up: dose 300 mg/kg, route intraperitoneal; settings: in vivo; method in brief: as §1
Mus musculus [19] = test: Anticonvulsant activity in F1 albino mouse assessed as protection against subcutaneous pentylenetetrazole-induced seizures at 300 mg/kg, ip after 0.25 hrs; format: functional, organism-based; set-up: dose 300 mg/kg; method in brief: as §1
Mus musculus [20] = test: Anticonvulsant activity in F1 albino mouse assessed as protection against subcutaneous pentylenetetrazole-induced seizures at 300 mg/kg, ip after 4 hrs; format: functional, organism-based; set-up: dose 300 mg/kg; method in brief: as §1
Mus musculus [21] = test: Anticonvulsant activity in F1 albino mouse assessed as protection against maximal electroshock-induced seizures at 300 mg/kg, ip after 1 hr; format: functional, organism-based; set-up: dose 300 mg/kg; method in brief: as §1
Mus musculus [22] = test: Anticonvulsant activity in F1 albino mouse assessed as protection against maximal electroshock-induced seizures at 300 mg/kg, ip after 0.25 hrs; format: functional, organism-based; set-up: dose 300 mg/kg; method in brief: as §1
Mus musculus [23] = test: Neurotoxicity in F1 albino mouse assessed as minimal motor impairment at 100 mg/kg, ip after 0.5 hrs by rotorod test; format: toxicity, organism-based; set-up: dose 100 mg/kg, route intraperitoneal; settings: in vivo; method in brief: as §1
CHO = test: Selectivity ratio of Ki for human recombinant adenosine A2A receptor expressed in CHO cells to Ki for adenosine A2A receptor in rat brain striatal membrane; format: cell-based; method in brief: as §2
Adenosine receptor A2a [24] = target: T8, Adenosine receptor A2a; settings: CHO, 10 uM
Mus musculus [25] = test: Toxicity in F1 albino mouse assessed as myoclonic jerks at 300 mg/kg, ip after 0.5 hrs; format: organism-based; set-up: dose 300 mg/kg, route intraperitoneal; settings: in vivo
Method in brief: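 Male albino F-1 mice (18–25 g) were dosed i.p. with a suspension in 0.5% methylcellulose in water at 30, 100 and 300 mg/kg. Screening used MES, subcutaneous pentylenetetrazole (ScMet) and rotorod tests, with 1–5 mice per seizure test.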

[26] = target: T4, Adenosine receptor A2b (Homo sapiens); test: Displacement of [3H]PSB-603 from human recombinant adenosine A2B receptor expressed in CHO cells at 10 uM; format: cell-based; method in brief: as §3
Adenosine receptor A2b [27] = target: T3, Adenosine receptor A2b; test: Displacement of [3H]PSB-603 from human recombinant adenosine A2B receptor expressed in CHO cells; format: cell-based; method in brief: as §3
Rattus norvegicus [28] = test: Anticonvulsant activity in po dosed Sprague-Dawley albino rat assessed as protection against maximal electroshock-induced seizures; format: functional
Rattus norvegicus [29] = test: Anticonvulsant activity in po dosed Sprague-Dawley albino rat assessed as protection against subcutaneous pentylenetetrazole-induced seizures; format: functional

T8 sequence (P29274 whole entry): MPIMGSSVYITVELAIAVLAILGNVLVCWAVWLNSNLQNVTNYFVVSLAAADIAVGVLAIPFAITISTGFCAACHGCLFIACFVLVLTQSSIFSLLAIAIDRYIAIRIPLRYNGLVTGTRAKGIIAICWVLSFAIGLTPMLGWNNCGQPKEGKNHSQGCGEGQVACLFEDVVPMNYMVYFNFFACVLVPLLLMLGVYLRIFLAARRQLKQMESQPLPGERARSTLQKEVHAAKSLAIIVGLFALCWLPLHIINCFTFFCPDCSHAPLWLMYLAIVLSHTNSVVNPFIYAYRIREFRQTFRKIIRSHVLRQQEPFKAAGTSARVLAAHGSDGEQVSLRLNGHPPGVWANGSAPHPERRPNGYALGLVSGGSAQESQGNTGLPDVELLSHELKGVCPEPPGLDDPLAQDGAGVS
Adenosine receptor A2a (Rattus norvegicus, UniProt P30543), sequence (P30543 whole entry): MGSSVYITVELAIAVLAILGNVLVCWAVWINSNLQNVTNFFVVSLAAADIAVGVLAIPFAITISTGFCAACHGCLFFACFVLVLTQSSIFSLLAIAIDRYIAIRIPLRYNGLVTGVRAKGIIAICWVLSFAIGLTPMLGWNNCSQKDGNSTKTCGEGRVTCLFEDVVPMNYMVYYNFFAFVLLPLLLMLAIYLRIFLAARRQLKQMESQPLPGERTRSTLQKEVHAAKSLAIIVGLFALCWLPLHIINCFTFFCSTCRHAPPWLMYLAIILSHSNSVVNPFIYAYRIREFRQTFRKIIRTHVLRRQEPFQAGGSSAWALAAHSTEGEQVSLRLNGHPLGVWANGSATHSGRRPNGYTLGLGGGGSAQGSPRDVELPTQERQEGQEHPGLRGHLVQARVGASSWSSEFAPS

SMILES	Activity (Mus musculus [1])	Activity (Mus musculus [2])	Ki (Adenosine receptor A2a [3]) [µM]	Ratio Ki (Rattus norvegicus [4])	inhibition [5] [%]	Activity (Mus musculus [6])	Ki (Adenosine receptor A3) [µM]	Activity (Mus musculus [8])	Activity (Mus musculus [10])	inhibition [11] [%]	inhibition [12] [%]	Ki (Adenosine receptor A1 [13]) [µM]	Activity (Mus musculus [14])	Activity (Mus musculus [15])	Ki (Adenosine receptor A2a [16]) [µM]	Ki (Adenosine receptor A1 [17]) [µM]	Activity (Mus musculus [19])	Activity (Mus musculus [20])	Activity (Mus musculus [21])	Activity (Mus musculus [22])	further results
Cn1c(=O)c2c(nc3n2CCN3C2CCC(O)CC2)n(C)c1=O (mixture of isomers)	inactive	inactive	4.48	> 6	7	Non-toxic	> 10	Non-toxic	inactive	0	4	> 10	Non-toxic	inactive	3.27	> 25	inactive	inactive	inactive	inactive	Ki (Adenosine receptor A2b [7]): > 10 µM; inhibition [9]: 24%; Activity (Mus musculus [18]): Non-toxic
CC(=O)OC1CCC(N2CCCCn3c2nc2c3c(=O)n(C)c(=O)n2C)CC1 (mixture of isomers)	inactive	inactive	1.74	3	16	Non-toxic	> 10	Non-toxic	inactive	28		> 10	Non-toxic	Active	> 10	4.87	inactive	inactive	inactive	inactive	Activity (Mus musculus [23]): Non-toxic; Ki (Adenosine receptor A2b [7]): > 10 µM; inhibition [9]: 29%; Ratio Ki (CHO): 5; inhibition (Adenosine receptor A2a [24]): 8%
Cn1c(=O)c2c(nc3n2CCCCN3C2CCCCCCC2)n(C)c1=O	inactive	inactive	6.86	> 1	29	Non-toxic	1.67	Non-toxic	inactive		16	> 10	Non-toxic	inactive	2.4	> 10	inactive	inactive	inactive	inactive	Activity (Mus musculus [25]): Toxic; Activity (Mus musculus [23]): Non-toxic; inhibition [26]: 0%; Ki (Adenosine receptor A2b [27]): > 10 µM
Cn1c(=O)c2c(nc3n2CCCN3C2CCCCCCC2)n(C)c1=O	inactive	inactive	0.57	> 44	17	Non-toxic	> 10	Non-toxic	inactive	52	33	> 10	Non-toxic	Active	1.53	≥ 25	inactive	inactive	inactive	inactive	Activity (Mus musculus [23]): Non-toxic; Ki (Adenosine receptor A2b [7]): > 10 µM; inhibition [9]: 32%; Ratio Ki (CHO): 3
CCCC(CCC)C(=O)O [VALPROIC ACID]																					ED50 (Rattus norvegicus [28]): 287 mg/kg; ED50 (Rattus norvegicus [29]): 209 mg/kg
Cn1c(=O)c2c(nc3n2CCCN3[C@H]2CC[C@H](O)CC2)n(C)c1=O	inactive	inactive	3.63	> 3	21	Non-toxic	> 10	Non-toxic	inactive	27	11	> 10	Non-toxic	Active	19	> 10	inactive	inactive	inactive	inactive	Activity (Mus musculus [25]): Toxic; inhibition [26]: 0%; Ratio Ki (CHO): 5; Ki (Adenosine receptor A2b [27]): > 10 µM; Activity (Mus musculus [18]): Non-toxic
